In brackets after ≈: the same amount, converted by molar mass.
How the values were obtained:
[1] = Antimicrobial activity against Group C Streptococcus assessed as susceptible isolates by agar dilution method; assay type: functional, Streptococcus sp. 'group C'
How it was run: (§1)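 Clinical isolates of beta-hemolytic streptococci, S. mitis and S. pneumoniae were tested by CLSI methodology, with Mueller-Hinton medium supplemented with 5% lysed horse blood. S. aureus ATCC 29213 and S. pneumoniae ATCC 49619 served as control strains. The percentage of susceptible isolates was derived from CLSI breakpoints.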

[2] = Antimicrobial activity against Group C Streptococcus by agar dilution method; assay type: functional; conditions: Streptococcus sp. 'group C'; how it was run: as §1
Staphylococcus aureus [3] = assay: Antimicrobial activity against methicillin-sensitive Staphylococcus aureus by agar dilution method; assay type: functional
How it was run: (§2)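 MICs against clinical MRSA or MSSA isolates by CLSI agar dilution, with S. aureus ATCC 29213 as control strain. Percentage of susceptible isolates was calculated from the MICs using CLSI breakpoints.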

Staphylococcus aureus [4] = assay: Antimicrobial activity against vancomycin-resistant Staphylococcus aureus by agar dilution method; assay type: functional
How it was run: (§3)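 Clinical S. aureus isolates classed as hVISA or VISA by population analysis profiling. MICs by CLSI agar dilution, with S. aureus ATCC 29213 as control strain.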

[5] = Antimicrobial activity against Group G Streptococcus assessed as susceptible isolates by agar dilution method; assay type: functional, Streptococcus sp. 'group G'; how it was run: as §1
[6] = Antimicrobial activity against Group G Streptococcus by agar dilution method; assay type: functional; conditions: Streptococcus sp. 'group G'; how it was run: as §1
Streptococcus mitis = assay: Antimicrobial activity against Streptococcus mitis by broth dilution method
[7] = tested on: Streptococcus sp. 'group A'; assay: Antimicrobial activity against Group A Streptococcus by agar dilution method; assay type: functional; how it was run: as §1
Staphylococcus aureus [8] = assay: Antimicrobial activity against methicillin-resistant Staphylococcus aureus by agar dilution method; assay type: functional; how it was run: as §2
Streptococcus pneumoniae [9] = assay: Antimicrobial activity against Streptococcus pneumoniae by agar dilution method; assay type: functional; how it was run: as §1
[10] = tested on: Streptococcus sp. 'group A'; assay: Antimicrobial activity against Group A Streptococcus assessed as susceptible isolates by agar dilution method; assay type: functional; how it was run: as §1
Corynebacterium sp. = assay: Antimicrobial activity against Corynebacterium spp. by agar dilution method; assay type: functional
Staphylococcus [11] = assay: Antimicrobial activity against Coagulase-negative Staphylococcus by agar dilution method; assay type: functional
How it was run: (§4)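 CLSI agar dilution MIC testing of clinical isolates of staphylococci and Listeria. S. aureus ATCC 29213 and S. pneumoniae ATCC 49619 served as control strains. The percentage of susceptible isolates was calculated from CLSI breakpoints.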

Listeria monocytogenes = assay: Antimicrobial activity against Listeria monocytogenes by agar dilution method; assay type: functional; how it was run: as §4
Staphylococcus [12] = assay: Antimicrobial activity against Coagulase-negative Staphylococcus assessed as susceptible isolates by agar dilution method; assay type: functional; how it was run: as §4
Staphylococcus aureus [13] = assay: Antimicrobial activity against methicillin-sensitive Staphylococcus aureus assessed as susceptible isolates by agar dilution method; assay type: functional; how it was run: as §2
[14] = tested on: Streptococcus sp. 'group B'; assay: Antimicrobial activity against Group B Streptococcus assessed as susceptible isolates by agar dilution method; assay type: functional; how it was run: as §1
Staphylococcus aureus [15] = assay: Antimicrobial activity against Heterovancomycin-resistant Staphylococcus aureus by agar dilution method; assay type: functional; how it was run: as §3
Streptococcus pneumoniae [16] = assay: Antimicrobial activity against Streptococcus pneumoniae assessed as susceptible isolates by agar dilution method; assay type: functional; how it was run: as §1
[17] = tested on: Streptococcus sp. 'group B'; assay: Antimicrobial activity against Group B Streptococcus by agar dilution method; assay type: functional; how it was run: as §1
Staphylococcus aureus [18] = assay: Antimicrobial activity against methicillin-resistant Staphylococcus aureus assessed as susceptible isolates by agar dilution method; assay type: functional; how it was run: as §2
Staphylococcus aureus [19] = assay: Antimicrobial activity against vancomycin-resistant Staphylococcus aureus assessed as susceptible isolates by agar dilution method; assay type: functional
Staphylococcus aureus [20] = assay: Antimicrobial activity against Heterovancomycin-resistant Staphylococcus aureus assessed as susceptible isolates by agar dilution method; assay type: functional

SMILES	MIC50 [2] [µg/mL]	MIC90 [2] [µg/mL]	MIC50 (Staphylococcus aureus [3]) [µg/mL]	MIC90 (Staphylococcus aureus [3]) [µg/mL]	MIC50 (Staphylococcus aureus [4]) [µg/mL]	MIC90 (Staphylococcus aureus [4]) [µg/mL]	MIC50 [6] [µg/mL]	MIC90 [6] [µg/mL]	MIC50 (Streptococcus mitis) [µg/mL]	MIC50 [7] [µg/mL]	MIC90 [7] [µg/mL]	MIC50 (Staphylococcus aureus [8]) [µg/mL]	MIC90 (Staphylococcus aureus [8]) [µg/mL]	MIC50 (Streptococcus pneumoniae [9]) [µg/mL]	MIC90 (Streptococcus pneumoniae [9]) [µg/mL]	MIC50 (Corynebacterium sp.) [µg/mL]	MIC90 (Corynebacterium sp.) [µg/mL]	MIC50 (Staphylococcus [11]) [µg/mL]	MIC90 (Staphylococcus [11]) [µg/mL]	MIC50 (Listeria monocytogenes) [µg/mL]	further results
CC(=O)NC[C@H]1CN(c2ccc(N3CCOCC3)c(F)c2)C(=O)O1 [LINEZOLID]	1 (≈ 2.96 µM)	2 (≈ 5.93 µM)	2 (≈ 5.93 µM)	2 (≈ 5.93 µM)	1 (≈ 2.96 µM)	2 (≈ 5.93 µM)	2 (≈ 5.93 µM)	2 (≈ 5.93 µM)	1 (≈ 2.96 µM)	1 (≈ 2.96 µM)	1 (≈ 2.96 µM)	2 (≈ 5.93 µM)	2 (≈ 5.93 µM)	1 (≈ 2.96 µM)	2 (≈ 5.93 µM)	0.06 (≈ 0.178 µM)	0.12 (≈ 0.356 µM)	1 (≈ 2.96 µM)	2 (≈ 5.93 µM)	2 (≈ 5.93 µM)	Activity [1]: 100%; MIC [2]: 1 µg/mL (≈ 2.96 µM); Activity [5]: 100%; Activity [10]: 100%; MIC (Listeria monocytogenes): 2 µg/mL (≈ 5.93 µM); MIC90 (Listeria monocytogenes): 2 µg/mL (≈ 5.93 µM); Activity (Staphylococcus [12]): 100%; Activity (Staphylococcus aureus [13]): 100%; Activity [14]: 100%; MIC (Staphylococcus aureus [15]): 1 µg/mL (≈ 2.96 µM); MIC50 (Staphylococcus aureus [15]): 1 µg/mL (≈ 2.96 µM); MIC90 (Staphylococcus aureus [15]): 2 µg/mL (≈ 5.93 µM); Activity (Streptococcus pneumoniae [16]): 100%; MIC [17]: 1 µg/mL (≈ 2.96 µM); MIC50 [17]: 1 µg/mL (≈ 2.96 µM); MIC90 [17]: 2 µg/mL (≈ 5.93 µM)
COc1cc(Cc2cnc(N)nc2N)cc(OC)c1OC [TRIMETHOPRIM]	0.5 (≈ 1.72 µM)	1 (≈ 3.44 µM)	1 (≈ 3.44 µM)	2 (≈ 6.89 µM)	1 (≈ 3.44 µM)	32 (≈ 110 µM)	1 (≈ 3.44 µM)	1 (≈ 3.44 µM)	4 (≈ 13.8 µM)	0.5 (≈ 1.72 µM)	1 (≈ 3.44 µM)	0.25 (≈ 0.861 µM)	32 (≈ 110 µM)	1 (≈ 3.44 µM)	4 (≈ 13.8 µM)	16 (≈ 55.1 µM)	16 (≈ 55.1 µM)	16 (≈ 55.1 µM)	32 (≈ 110 µM)	0.06 (≈ 0.207 µM)	Activity (Staphylococcus aureus [18]): 80%; MIC (Streptococcus mitis): < 0.008 µg/mL; Activity (Staphylococcus aureus [19]): 71%; MIC90 (Listeria monocytogenes): 0.06 µg/mL (≈ 0.207 µM); Activity (Staphylococcus [12]): 48%; Activity (Staphylococcus aureus [13]): 92%; MIC50 (Staphylococcus aureus [15]): 1 µg/mL (≈ 3.44 µM); MIC90 (Staphylococcus aureus [15]): 16 µg/mL (≈ 55.1 µM); MIC50 [17]: 1 µg/mL (≈ 3.44 µM); MIC90 [17]: 1 µg/mL (≈ 3.44 µM); Activity (Staphylococcus aureus [20]): 80%
